# Experimental data of several laboratories.
# Effect on: cell growth or viability
Compound,cell line,test,conditions,IC50
CCn1c2ccccc2c2cc(C3CC(c4cc5c(ccc6ccccc65)oc4=O)=NN3c3ccccc3)ccc21 (stereo not drawn),NRK-52E,MTT,24 h,122 µM
COc1cc2c(Oc3ccc(NC(=O)C4(C(=O)Nc5ccc(F)cc5)CC4)cc3F)ccnc2cc1OCCCN1CCOCC1,Rh18,,72 h,0.31 µM
CC(C)n1cc(C(c2ccc(/C=C/C(=O)O)s2)c2cn(C(C)C)c3ccccc23)c2ccccc21,KG-1,,48 h,> 5 µM
COC(=O)N[C@@H](C)CNc1nccc(-c2cn(C(C)C)nc2-c2cc(Cl)cc(NS(C)(=O)=O)c2F)n1,Malme-3M,,,0.0039 µM
Cc1ccc2c(c1)c(C(c1ccc(/C=C/C(=O)O)s1)c1cn(C(C)C)c3ccc(C)cc13)cn2C(C)C,KG-1,,48 h,> 5 µM
CC1=C(O)C(=O)C=C2C1=CC=C1[C@@]2(C)CC[C@@]2(C)[C@@H]3C[C@](C)(C(=O)OCCCCO)CC[C@]3(C)CC[C@]12C,Bel-7402,MTT,48 h,0.63 µM
O=C(O)/C=C/c1cccc(C(c2c[nH]c3ccccc23)c2c[nH]c3ccccc23)c1,KG-1,,48 h,> 20 µM
CCn1c2ccccc2c2cc(/C=C/C(=O)c3cc4ccccc4oc3=O)ccc21,NRK-52E,MTT,24 h,94.6 µM
CC(C)C[C@H](NC(=O)[C@H](Cc1ccccc1)NC(=O)c1cnccn1)B(O)O,NCI-H1573,ATP luminescence,,0.029 µM
CCn1c2ccccc2c2cc(C3CC(c4cc5c(ccc6ccccc65)oc4=O)=NN3C(N)=O)ccc21 (stereo not drawn),NRK-52E,MTT,24 h,59.1 µM
CC1=C(O)C(=O)C=C2C1=CC=C1[C@@]2(C)CC[C@@]2(C)[C@@H]3C[C@](C)(C(=O)OCCO)CC[C@]3(C)CC[C@]12C,Bel-7402,MTT,48 h,0.68 µM
Cn1cc(C(c2ccc(/C=C/C(=O)O)s2)c2cn(C)c3ccccc23)c2ccccc21,KG-1,,48 h,> 20 µM
CCn1c2ccccc2c2cc(C3CC(c4cc5cccc(OC)c5oc4=O)=NN3c3ccccc3)ccc21 (stereo not drawn),NRK-52E,MTT,24 h,70.4 µM
CC(C)[C@H](N)C(=O)N1CCC[C@H]1B(O)O,MOLM-13,ATP luminescence,48 h,0.12 µM
COc1cc2nccc(Oc3ccc(NC(=O)C4(C(=O)Nc5ccc(F)cc5)CC4)cc3)c2cc1OC,Rh18,,72 h,5.75 µM
Nc1ncc(-c2cnn(C3CCNCC3)c2)cc1-c1nnc(CC2CC2)o1,MOLM-13,trypan blue,72 h,0.184 µM
COc1cc(Nc2nccc(-c3cnn4nc(OC)ccc34)n2)cc(C(F)(F)F)c1,NCI-H1573,ATP luminescence,,0.63 µM
CCn1c2ccccc2c2cc(/C=C/C(=O)c3cc4cccc(OC)c4oc3=O)ccc21,NRK-52E,MTT,24 h,115 µM
CC1=C(O)C(=O)C=C2C1=CC=C1[C@@]2(C)CC[C@@]2(C)[C@@H]3C[C@](C)(C(=O)OCCCCCCCO)CC[C@]3(C)CC[C@]12C,Bel-7402,MTT,48 h,0.74 µM
O=C(O)c1ccc(C(c2c[nH]c3ccccc23)c2c[nH]c3ccccc23)cc1,KG-1,,48 h,> 20 µM
CC1=C(O)C(=O)C=C2C1=CC=C1[C@@]2(C)CC[C@@]2(C)[C@@H]3C[C@](C)(C(=O)OCCCN4C(=O)C5C=CC=CC5C4=O)CC[C@]3(C)CC[C@]12C (stereo partly drawn),Bel-7402,MTT,48 h,0.83 µM
CCn1c2ccccc2c2cc(C3CC(c4cc5ccccc5oc4=O)=NN3C(C)=O)ccc21 (stereo not drawn),NRK-52E,MTT,24 h,116 µM
N[C@@H](CC(=O)N1CCN(C(c2ccc(F)cc2)c2ccc(F)cc2)CC1)C(=O)N1Cc2ccccc2C1,KG-1,ATP luminescence,48 h,9.31 µM
Cn1cc(C(c2ccc(C(=O)O)cc2)c2cn(C)c3ccccc23)c2ccccc21,KG-1,,48 h,> 20 µM
CC1=C(O)C(=O)C=C2C1=CC=C1[C@@]2(C)CC[C@@]2(C)[C@@H]3C[C@](C)(C(=O)OCCCCCO)CC[C@]3(C)CC[C@]12C,Bel-7402,MTT,48 h,0.59 µM
Cc1cc(Nc2ncc(Cl)c(Nc3ccccc3S(=O)(=O)C(C)C)n2)c(OC(C)C)cc1C1CCNCC1,Rh18,,72 h,2.34 µM
CC1=C(O)C(=O)C=C2C1=CC=C1[C@@]2(C)CC[C@@]2(C)[C@@H]3C[C@](C)(C(=O)OCCCn4ccc5ccccc54)CC[C@]3(C)CC[C@]12C,Bel-7402,MTT,48 h,5.42 µM
CCn1c2ccccc2c2cc(C3CC(c4cc5c(ccc6ccccc65)oc4=O)=NN3c3ccc(C)cc3)ccc21 (stereo not drawn),NRK-52E,MTT,24 h,79.9 µM
CC1=C(O)C(=O)C=C2C1=CC=C1[C@@]2(C)CC[C@@]2(C)[C@@H]3C[C@](C)(C(=O)OCCCCCCO)CC[C@]3(C)CC[C@]12C,Bel-7402,MTT,48 h,1.22 µM
CCn1c2ccccc2c2cc(C3CC(c4cc5cccc(OC)c5oc4=O)=NN3C(C)=O)ccc21 (stereo not drawn),NRK-52E,MTT,24 h,97.9 µM
